Measured values published in ChEMBL document CHEMBL1125829, “1,3,8-trisubstituted xanthines. Effects of substitution pattern upon adenosine receptor A1/A2 affinity” (J Med Chem, 1991).

Experiments:
Adenosine A2 receptor [1] = target: T1, Adenosine A2 receptor (Rattus norvegicus, UniProt P29276+P30543); experiment: Binding affinity against adenosine A2 receptor in rat striatum by the displacement of [3H]N-ethyladenosine-5''-uronamide(NECA).; assay type: tissue-based
Adenosine receptor A1 [2] = target: T2, Adenosine receptor A1 (Rattus norvegicus, UniProt P25099); experiment: Binding affinity against adenosine A1 receptor in rat cortex by the displacement of [3H]cyclohexyladenosine (CHA).; assay type: tissue-based
T2 sequence (P25099 whole entry): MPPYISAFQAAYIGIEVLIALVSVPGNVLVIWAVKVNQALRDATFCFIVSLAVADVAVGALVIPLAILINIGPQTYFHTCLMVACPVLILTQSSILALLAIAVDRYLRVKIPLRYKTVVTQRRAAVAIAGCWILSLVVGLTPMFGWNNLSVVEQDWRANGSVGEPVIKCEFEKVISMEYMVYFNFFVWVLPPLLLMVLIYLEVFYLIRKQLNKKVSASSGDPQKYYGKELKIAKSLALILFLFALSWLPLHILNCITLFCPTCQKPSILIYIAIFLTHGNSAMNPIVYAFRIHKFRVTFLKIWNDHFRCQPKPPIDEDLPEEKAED

Adenosine receptor A1 [3] = target: T2, Adenosine receptor A1; experiment: Binding affinity against Adenosine A1 receptor in rat cortex by displacement of [3H]cyclohexyladenosine (CHA)
In short: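 Male Sprague-Dawley rat cerebral cortex membranes, homogenized in 50 mM Tris-HCl pH 7.4, pretreated 30 min at 37 °C with ADA (2 IU/mL), 7.5 mg tissue per tube. 1.0 nM [3H]CHA, 12 xanthine concentrations, triplicates, 2 h at 25 °C; nonspecific with 10 μM 2-chloroadenosine; filtration, scintillation counting.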

Adenosine A2 receptor [4] = target: T1, Adenosine A2 receptor; experiment: Binding affinity against Adenosine A2 receptor in rat striatum by displacement of [3H]N-ethyladenosine-5''-uronamide(NECA); assay type: tissue-based
In short: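 Male Sprague-Dawley rat striatal membranes, 5 mg tissue, in 50 mM Tris-HCl pH 7.7 with 10 mM MgCl2, 0.1 unit/mL ADA and 50 nM CPA to block A1 sites. 4 nM [3H]NECA, 12 xanthine concentrations, triplicates, 1 h at room temperature; nonspecific with 100 μM CPA; filtration counting. IC50 by log-logit, Ki by Cheng-Prusoff (Kd 4 nM).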

[5] = target: Adenosine receptors; A1 & A2 (Rattus norvegicus) (UniProt P29276+P25099+P30543); experiment: Ratio of binding affinities for adenosine A2 and A1 receptors; assay type: protein assay

| SMILES | Ki (Adenosine A2 receptor [1]) | Ki (Adenosine receptor A1 [2]) | Ki (Adenosine receptor A1 [3]) | Ki (Adenosine A2 receptor [4]) | Ratio [5] |
| --- | --- | --- | --- | --- | --- |
| CCCn1c(=O)c2nc(-c3ccccc3)[nH]c2n(C)c1=O | 553 nM |  |  |  |  |
| CCCn1c(=O)n(C)c(=O)c2[nH]c(-c3ccc(O)cc3)nc21 | 81.5 nM | 2.54 nM |  |  |  |
| CCCn1c(=O)c2nc(C3CCCC3)[nH]c2n(C)c1=O | 1010 nM | 1.06 nM |  |  |  |
| CCCn1c(=O)n(C)c(=O)c2[nH]c(-c3ccc(C#N)cc3)nc21 | 254 nM | 13.9 nM |  |  |  |
| CCCn1c(=O)c2nc(CCc3ccccc3)[nH]c2n(CCC)c1=O | 593 nM | 57.8 nM |  |  |  |
| CCCn1c(=O)c2nc(-c3ccc(C#N)cc3)[nH]c2n(C)c1=O | 446 nM | 5.95 nM |  |  |  |
| CCCn1c(=O)c2[nH]c(-c3cccs3)nc2n(CCC)c1=O |  |  | 3.2 nM |  |  |
| CCCn1c(=O)c2[nH]c(-c3cccnc3)nc2n(C)c1=O |  |  | 70.2 nM |  |  |
| CCCn1c(=O)c2nc(-c3ccc(C#N)cc3)[nH]c2n(CCC)c1=O | 189 nM | 4.48 nM |  |  |  |
| CCCn1c(=O)c2nc(-c3cccs3)[nH]c2n(CCC)c1=O |  |  |  | 173 nM | 54 |
| CCCn1c(=O)n(C)c(=O)c2[nH]c(-c3cccs3)nc21 | 329 nM | 8.93 nM |  |  |  |
| CCCn1c(=O)c2nc(/C=C/c3ccccc3)[nH]c2n(CCC)c1=O | 85.1 nM |  |  |  |  |
| CCCn1c(=O)n(C)c(=O)c2[nH]c(C3CCCCC3)nc21 | 403 nM | 1.81 nM |  |  |  |
| CCCn1c(=O)c2nc(-c3ccncc3)[nH]c2n(C)c1=O | 3760 nM | 27.6 nM |  |  |  |
| CCCn1c(=O)c2nc(-c3ccc(O)cc3)[nH]c2n(C)c1=O | 263 nM | 1.28 nM |  |  |  |
| CCCn1c(=O)n(C)c(=O)c2[nH]c(/C=C/c3ccccc3)nc21 | 46.5 nM |  |  |  |  |
| Cn1c(=O)c2nc(-c3ccccc3)[nH]c2n(C)c1=O [8-PHENYL THEOPHYLLINE] | 644 nM |  |  |  |  |

| SMILES | Ki (Adenosine A2 receptor [1]) | Ki (Adenosine receptor A1 [2]) | Ki (Adenosine receptor A1 [3]) | Ki (Adenosine A2 receptor [4]) | Ratio [5] |
| --- | --- | --- | --- | --- | --- |
| CCCn1c(=O)n(C)c(=O)c2[nH]c(-c3cccnc3)nc21 |  |  | 72.8 nM | 1200 nM | 16 |
| CCCn1c(=O)n(C)c(=O)c2[nH]c(C3CCCC3)nc21 | 247 nM | 0.85 nM |  |  |  |
| CCCn1c(=O)c2nc(/C=C/c3ccccc3)[nH]c2n(C)c1=O | 58 nM | 49.6 nM |  |  |  |
| CCCn1c(=O)n(C)c(=O)c2[nH]c(CCc3ccccc3)nc21 | 1050 nM | 259 nM |  |  |  |
| CCCn1c(=O)c2nc(C3CCCCC3)[nH]c2n(C)c1=O | 995 nM | 5.02 nM |  |  |  |
| CCCn1c(=O)c2nc(-c3cccs3)[nH]c2n(C)c1=O |  |  | 9.68 nM | 719 nM | 74 |
| CCCn1c(=O)c2nc(-c3cccnc3)[nH]c2n(C)c1=O |  |  |  | 3100 nM | 44 |
| CCCn1c(=O)c2nc(-c3ccsc3)[nH]c2n(CCC)c1=O | 39.4 nM | 2.04 nM |  |  |  |
| CCCn1c(=O)c2nc(-c3cccnc3)[nH]c2n(CCC)c1=O |  |  | 11.6 nM | 347 nM | 30 |
| CCCn1c(=O)c2nc(-c3ccncc3)[nH]c2n(CCC)c1=O | 136 nM | 3.23 nM |  |  |  |
| CCCn1c(=O)c2nc(CCc3ccccc3)[nH]c2n(C)c1=O | 1440 nM | 275 nM |  |  |  |
| CCCn1c(=O)c2nc(-c3ccc(O)cc3)[nH]c2n(CCC)c1=O |  | 0.63 nM |  |  |  |
| CCCn1c(=O)n(C)c(=O)c2[nH]c(-c3ccsc3)nc21 |  |  | 4.68 nM | 70.3 nM | 15 |
| CCCn1c(=O)c2nc(-c3ccsc3)[nH]c2n(C)c1=O |  |  | 6.4 nM | 315 nM | 49 |
| CCCn1c(=O)n(C)c(=O)c2[nH]c(-c3ccncc3)nc21 | 476 nM | 21.8 nM |  |  |  |
| CCCn1c(=O)n(C)c(=O)c2[nH]c(-c3ccccc3)nc21 | 93.3 nM |  |  |  |  |
